According to publication PMC11912358 (RSC Advances, 2025):

Columns and labels:
[1] = Cytotoxicity assay using cell-counting kit-8; format: cell-based
In short: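 HeLa cells (5 × 10³) exposed to dye-labelled (Alexa Fluor 647) tripeptides carrying perfluoroalkyl or alkyl chains for 1 h. Viability read with the CCK-8 reagent, and IC50 reported from this read-out.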

HeLa cells = experiment: Cellular uptake by flow cytometry; format: cell-based; conditions: 150 nM peptide, 1 h, 37 °C, 5% CO2, serum-free medium, AF647 fluorescence, AF647-NEt2 control as reference

Cellular uptake efficiency (fluorescence intensity of cells, RFI) (HeLa cells): comparable cellular uptake efficiencies
SMILES: C[C@H](NC(=O)CCCCCC1(C)C(=CC=CC=CC2=[N+](CCCS(=O)(=O)[O-])c3ccc(S(=O)(=O)O)cc3C2(C)C)N(CCCS(=O)(=O)O)c2ccc(S(=O)(=O)O)cc21)C(=O)N[C@@H](CC(=O)Nc1ccc(C(F)(F)C(F)(F)C(F)(F)C(F)(F)C(F)(F)C(F)(F)C(F)(F)C(F)(F)F)cc1)C(=O)N[C@@H](Cc1ccccc1)C(N)=O (some centres unmarked) [AF647-RF-tripeptide (RF = C8F17)]
IC50 [1]: 41 ± 9 µM
